Measured values as given in article PMC10795913 (The Journal of Clinical Endocrinology and Metabolism, 2023).
Marks after values point to notes of the source that are not given here.

Tests used:
[1] = system: patients with type 2 diabetes; experiment: Hypersensitivity reactions by TE ADA status; assay type: in vivo, human
How it was run: (§1)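 Hypersensitivity or injection site reactions during the planned treatment period were tabulated by dose group. Patients were split by treatment-emergent ADA status (TE ADA+ vs TE ADA–). Analysis was descriptive and non-randomized.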

[2] = system: patients with type 2 diabetes; experiment: Antidrug antibody; assay type: in vivo, human
native GIP (nGIP) = target: T1, native GIP (nGIP) (Homo sapiens, UniProt P09681); experiment: Cross-reactive ADA binding to nGIP; assay type: in vivo; conditions: N = 5025
T1 sequence (P09681 52-93 limits assumed): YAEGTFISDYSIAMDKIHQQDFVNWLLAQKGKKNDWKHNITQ

GLP-1R = GLP-1R (Homo sapiens, UniProt P43220); experiment: Cell-based assay for NAb against TZP activity on GLP-1R; assay type: in vivo; conditions: N = 5025
native GLP-1 (nGLP-1) = experiment: Cross-reactive ADA binding to nGLP-1; assay type: in vivo, human; conditions: N = 5025
[3] = Tirzepatide pharmacokinetics; assay type: in vivo, human
[4] = system: patients with type 2 diabetes; experiment: Injection site reactions by TE ADA status; assay type: in vivo, human
How it was run: as §1

GIPR = target: T2, GIPR (Homo sapiens, UniProt P48546); experiment: Cell-based assay for NAb against TZP activity on GIPR; assay type: in vivo; conditions: N = 5025
T2 sequence (P48546 22-466): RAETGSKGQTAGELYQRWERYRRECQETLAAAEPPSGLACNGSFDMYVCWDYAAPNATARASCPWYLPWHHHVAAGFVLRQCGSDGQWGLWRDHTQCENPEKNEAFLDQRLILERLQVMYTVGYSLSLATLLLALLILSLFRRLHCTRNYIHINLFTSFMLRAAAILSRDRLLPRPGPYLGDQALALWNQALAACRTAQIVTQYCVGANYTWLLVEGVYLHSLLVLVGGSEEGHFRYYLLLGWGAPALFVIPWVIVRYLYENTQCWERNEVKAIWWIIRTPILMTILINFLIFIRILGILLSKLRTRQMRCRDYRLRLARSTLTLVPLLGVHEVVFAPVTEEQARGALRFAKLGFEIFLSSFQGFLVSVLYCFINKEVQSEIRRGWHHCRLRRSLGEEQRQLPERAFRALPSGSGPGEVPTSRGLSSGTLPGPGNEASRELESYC

[5] = TZP 5 mg, TE ADA status not evaluable
[6] = TZP 10 mg, TE ADA status not evaluable
[7] = TZP all doses, TE ADA status not evaluable

GLP-1R, sequence (P43220 24-463): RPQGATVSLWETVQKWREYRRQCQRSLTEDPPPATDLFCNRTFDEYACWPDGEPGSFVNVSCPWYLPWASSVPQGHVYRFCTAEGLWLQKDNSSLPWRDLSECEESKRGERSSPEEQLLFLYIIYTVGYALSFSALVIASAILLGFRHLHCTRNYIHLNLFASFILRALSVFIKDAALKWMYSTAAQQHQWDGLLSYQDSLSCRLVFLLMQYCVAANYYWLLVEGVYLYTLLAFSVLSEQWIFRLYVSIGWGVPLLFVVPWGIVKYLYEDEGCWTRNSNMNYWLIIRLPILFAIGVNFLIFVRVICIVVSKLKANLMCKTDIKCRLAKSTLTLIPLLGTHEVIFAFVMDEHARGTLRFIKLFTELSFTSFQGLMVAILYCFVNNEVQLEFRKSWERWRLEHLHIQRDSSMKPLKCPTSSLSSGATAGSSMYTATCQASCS

## CC[C@H](C)[C@H](NC(=O)[C@H](CC(C)C)NC(=O)[C@H](Cc1c[nH]c2ccccc12)NC(=O)[C@H](CCC(N)=O)NC(=O)[C@@H](NC(=O)[C@H](Cc1ccccc1)NC(=O)[C@H](C)NC(=O)[C@H](CCCCNC(=O)COCCOCCNC(=O)COCCOCCNC(=O)CC[C@H](NC(=O)CCCCCCCCCCCCCCCCCCC(=O)O)C(=O)O)NC(=O)[C@H](CCC(N)=O)NC(=O)[C@H](C)NC(=O)[C@@H](NC(=O)[C@H](CCCCN)NC(=O)[C@H](CC(=O)O)NC(=O)[C@H](CC(C)C)NC(=O)C(C)(C)NC(=O)[C@@H](NC(=O)[C@H](CO)NC(=O)[C@H](Cc1ccc(O)cc1)NC(=O)[C@H](CC(=O)O)NC(=O)[C@H](CO)NC(=O)[C@@H](NC(=O)[C@H](Cc1ccccc1)NC(=O)[C@@H](NC(=O)CNC(=O)[C@H](CCC(=O)O)NC(=O)C(C)(C)NC(=O)[C@@H](N)Cc1ccc(O)cc1)[C@@H](C)O)[C@@H](C)O)[C@@H](C)CC)[C@@H](C)CC)C(C)C)C(=O)N[C@@H](C)C(=O)NCC(=O)NCC(=O)N1CCC[C@H]1C(=O)N[C@@H](CO)C(=O)N[C@@H](CO)C(=O)NCC(=O)N[C@@H](C)C(=O)N1CCC[C@H]1C(=O)N1CCC[C@H]1C(=O)N1CCC[C@H]1C(=O)N[C@@H](CO)C(N)=O [tirzepatide]
[1]; TZP 5 mg, TE ADA+, n 815
  Hypersensitivity reactions, %: 3.93%
  Hypersensitivity reactions, m (number of patients with specified reaction): 32
[1]; TZP 5 mg, TE ADA–, n 855
  Hypersensitivity reactions, %: 3.04%
  Hypersensitivity reactions, m (number of patients with specified reaction): 26
[1]; TZP 10 mg, TE ADA+, n 858
  Hypersensitivity reactions, %: 3.61%
  Hypersensitivity reactions, m (number of patients with specified reaction): 31
[1]; TZP 10 mg, TE ADA–, n 812
  Hypersensitivity reactions, %: 3.2%
  Hypersensitivity reactions, m (number of patients with specified reaction): 26
[1]; TZP 15 mg, TE ADA+, n 897
  Hypersensitivity reactions, %: 4.79%
  Hypersensitivity reactions, m (number of patients with specified reaction): 43
[1]; TZP 15 mg, TE ADA–, n 788
  Hypersensitivity reactions, %: 2.66%
  Hypersensitivity reactions, m (number of patients with specified reaction): 21
[1]; TZP all doses, TE ADA+, n 2570
  Hypersensitivity reactions, %: 4.12%
  Hypersensitivity reactions, m (number of patients with specified reaction): 106
[1]; TZP all doses, TE ADA–, n 2455
  Hypersensitivity reactions, %: 2.97%
  Hypersensitivity reactions, m (number of patients with specified reaction): 73
[1]; TZP-treated patients
  Anaphylactic reactions: No anaphylactic reactions
[1]; in vivo
  Severity of hypersensitivity events in TE ADA+ patients: mostly mild to moderate
[2]; SURPASS Japan-Combo, N 443
  Time to first TE ADA+ titer ≤4 wk: 1 (0.2) n (%)
  Time to first TE ADA+ titer ≤12 wk: 32 (7.2) n (%)
  Time to first TE ADA+ titer ≤40 wk: 209 (47.2) n (%)
  Time to first TE ADA+ titer ≤52 wk: 244 (55.1) n (%)
[2]; SURPASS Japan-Combo, N 443, flexibility of visit windows
  Time to first TE ADA+ titer ≤78 wk: 257 (58.0)^a n (%)
[2]; SURPASS Japan-Mono, N 476
  Time to first TE ADA+ titer ≤4 wk: 4 (0.8) n (%)
  Time to first TE ADA+ titer ≤12 wk: 51 (10.7) n (%)
  Time to first TE ADA+ titer ≤24 wk: 182 (38.2) n (%)
  Time to first TE ADA+ titer ≤40 wk: 278 (58.4) n (%)
  Time to first TE ADA+ titer ≤52 wk: 312 (65.5) n (%)
[2]; SURPASS Japan-Mono, N 476, flexibility of visit windows
  Time to first TE ADA+ titer ≤78 wk: 322 (67.6)^a n (%)
[2]; SURPASS-1, N 351
  Time to first TE ADA+ titer ≤4 wk: 0 n (%)
  Time to first TE ADA+ titer ≤12 wk: 16 (4.6) n (%)
  Time to first TE ADA+ titer ≤24 wk: 90 (25.6) n (%)
  Time to first TE ADA+ titer ≤40 wk: 155 (44.2) n (%)
[2]; SURPASS-1, N 351, flexibility of visit windows
  Time to first TE ADA+ titer ≤52 wk: 174 (49.6)^a n (%)
[2]; SURPASS-2, N 1393
  Time to first TE ADA+ titer ≤4 wk: 6 (0.4) n (%)
  Time to first TE ADA+ titer ≤12 wk: 91 (6.5) n (%)
  Time to first TE ADA+ titer ≤24 wk: 352 (25.3) n (%)
  Time to first TE ADA+ titer ≤40 wk: 639 (45.9) n (%)
[2]; SURPASS-2, N 1393, flexibility of visit windows
  Time to first TE ADA+ titer ≤52 wk: 704 (50.5)^a n (%)
[2]; SURPASS-3, N 1062
  Time to first TE ADA+ titer ≤4 wk: 12 (1.1) n (%)
  Time to first TE ADA+ titer ≤12 wk: 80 (7.5) n (%)
  Time to first TE ADA+ titer ≤24 wk: 266 (25.0) n (%)
  Time to first TE ADA+ titer ≤40 wk: 466 (43.9) n (%)
  Time to first TE ADA+ titer ≤52 wk: 518 (48.8) n (%)
[2]; SURPASS-3, N 1062, flexibility of visit windows
  Time to first TE ADA+ titer ≤78 wk: 536 (50.5)^a n (%)
[2]; SURPASS-4, N 956
  Time to first TE ADA+ titer ≤4 wk: 7 (0.7) n (%)
  Time to first TE ADA+ titer ≤12 wk: 62 (6.5) n (%)
  Time to first TE ADA+ titer ≤24 wk: 190 (19.9) n (%)
  Time to first TE ADA+ titer ≤40 wk: 300 (31.4) n (%)
  Time to first TE ADA+ titer ≤52 wk: 367 (38.4) n (%)
  Time to first TE ADA+ titer ≤78 wk: 389 (40.7) n (%)
  Time to first TE ADA+ titer ≤104 wk: 399 (41.7) n (%)
[2]; SURPASS-5, N 344
  Time to first TE ADA+ titer ≤4 wk: 3 (0.9) n (%)
  Time to first TE ADA+ titer ≤12 wk: 26 (7.6) n (%)
  Time to first TE ADA+ titer ≤24 wk: 89 (25.9) n (%)
  Time to first TE ADA+ titer ≤40 wk: 160 (46.5) n (%)
[2]; SURPASS-5, N 344, flexibility of visit windows
  Time to first TE ADA+ titer ≤52 wk: 178 (51.7)^a n (%)
[2]; baseline, 7 SURPASS phase 3 trials pooled, TE ADA-evaluable TZP-treated N = 5025
  Preexisting ADA: 353 (7.0) n (%)
[2]; postbaseline, 7 trials pooled, N = 5025
  TE ADA+: 2570 (51.1) n (%)
Native GIP (nGIP); baseline
  Cross-reactive binding ADA to nGIP: 97 (1.9) n (%)
Native GIP (nGIP); postbaseline
  Cross-reactive binding ADA to nGIP: 1705 (33.9) n (%)
GLP-1R; baseline
  NAb against TZP activity on GLP-1 R: 2 (<0.1) n (%)
GLP-1R; postbaseline
  NAb against TZP activity on GLP-1 R: 107 (2.1) n (%)
Native GLP-1 (nGLP-1); baseline
  Cross-reactive binding ADA to nGLP-1: 34 (0.7) n (%)
Native GLP-1 (nGLP-1); postbaseline
  Cross-reactive binding ADA to nGLP-1: 716 (14.2) n (%)
[3]; graphical comparison, ADA detected vs not detected and by titer
  Apparent clearance (CL/F): effect of ADA status or ADA titer: not affected
[3]; in vivo
  Relationship between NAb and TZP concentration: No relationship
[4]; [5]
  Injection site reactions, %: 0.06%
  Injection site reactions, m (number of patients with specified reaction): 1
[4]; TZP 5 mg, TE ADA+, n 815
  Injection site reactions, %: 3.07%
  Injection site reactions, m (number of patients with specified reaction): 25
[4]; TZP 5 mg, TE ADA–, n 855
  Injection site reactions, %: 0.82%
  Injection site reactions, m (number of patients with specified reaction): 7
[4]; [6]
  Injection site reactions, %: 0.06%
  Injection site reactions, m (number of patients with specified reaction): 1
[4]; TZP 10 mg, TE ADA+, n 858
  Injection site reactions, %: 4.43%
  Injection site reactions, m (number of patients with specified reaction): 38
[4]; TZP 10 mg, TE ADA–, n 812
  Injection site reactions, %: 0.86%
  Injection site reactions, m (number of patients with specified reaction): 7
[4]; TZP 15 mg, TE ADA status not evaluable
  Injection site reactions, m (number of patients with specified reaction): 0
[4]; TZP 15 mg, TE ADA+, n 897
  Injection site reactions, %: 6.24%
  Injection site reactions, m (number of patients with specified reaction): 56
[4]; TZP 15 mg, TE ADA–, n 788
  Injection site reactions, %: 0.51%
  Injection site reactions, m (number of patients with specified reaction): 4
[4]; [7]
  Injection site reactions, %: 0.04%
  Injection site reactions, m (number of patients with specified reaction): 2
[4]; TZP all doses, TE ADA+, n 2570
  Injection site reactions, %: 4.63%
  Injection site reactions, m (number of patients with specified reaction): 119
[4]; TZP all doses, TE ADA–, n 2455
  Injection site reactions, %: 0.73%
  Injection site reactions, m (number of patients with specified reaction): 18
[4]; all events
  Severity of injection site reactions: nonserious and nonsevere
[4]; all were TE ADA+
  Patients who discontinued study drug because of injection site reactions: Four
GIPR; baseline
  NAb against TZP activity on GIP R: 2 (<0.1) n (%)
GIPR; postbaseline
  NAb against TZP activity on GIP R: 94 (1.9) n (%)
